Assay results reported in ChEMBL document CHEMBL3044622, “Effectiveness and mode of action of phosphonate inhibitors of plant glutamine synthetase” (Pest Manag Sci, 2010).

What was measured:
[1] = biological target: T1, Glutamine synthetase, chloroplastic (Zea mays, UniProt P25462); test: Inhibition of Zea mays cv. Jeff (maize) leaf glutamine synthetase using L-glutamate as substrate assessed as inorganic phosphate production after 20 min by malachite green assay relative to control
T1 sequence (P25462 whole entry): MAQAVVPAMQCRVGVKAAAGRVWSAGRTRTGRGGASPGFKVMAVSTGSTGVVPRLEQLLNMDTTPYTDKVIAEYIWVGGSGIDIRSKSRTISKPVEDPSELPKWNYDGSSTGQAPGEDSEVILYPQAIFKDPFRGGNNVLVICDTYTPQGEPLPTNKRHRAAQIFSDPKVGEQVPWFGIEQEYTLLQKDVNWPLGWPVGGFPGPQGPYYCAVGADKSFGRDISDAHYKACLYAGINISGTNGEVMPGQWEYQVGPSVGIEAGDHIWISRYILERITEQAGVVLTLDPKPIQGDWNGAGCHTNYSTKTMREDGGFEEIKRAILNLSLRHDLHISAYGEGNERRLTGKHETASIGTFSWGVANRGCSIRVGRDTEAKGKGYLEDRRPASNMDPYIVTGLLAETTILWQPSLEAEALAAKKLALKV
Outline: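 GS purified from three-leaf-stage maize seedling leaves by ammonium sulfate, DEAE-Sephacel, Reactive Blue flow-through and Mono-Q steps. Inhibitor adjusted to pH 7.4 with KOH, 0.001–5 mM; IC50 by probit method.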

[2] = biological target: T2, Glutamine synthetase, chloroplastic (Zea mays) (UniProt P25462); test: Inhibition of Zea mays cv. Jeff (maize) leaf glutamine synthetase using L-glutamate as substrate assessed as inorganic phosphate production at 1 mM after 20 min by malachite green assay relative to control
T2 sequence (whole entry): T1 sequence (P25462 whole entry)

[3] = biological target: T1, Glutamine synthetase, chloroplastic; test: Non-competitive inhibition of Zea mays cv. Jeff( maize) leaf glutamine synthetase using L-glutamate as substrate Lineweaver-Burk plot analysis
[4] = biological target: T1, Glutamine synthetase, chloroplastic; test: Un-competitive inhibition of Zea mays cv. Jeff (maize) leaf glutamine synthetase using ATP as substrate Lineweaver-Burk plot analysis
Outline: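 With purified maize leaf GS in the biosynthetic assay (Pi by malachite green, 35 °C), ATP was varied at seven levels from 0.2 to 1 mM with L-glutamate fixed at 50 mM. Four inhibitor levels, 0.5- to 3-fold the I50, each at least in triplicate. Lineweaver–Burk plots were used, and Ki came from Dixon replots. Values are means ± SEM.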

NC(c1ccccc1Br)P(=O)(O)O (centres undefined) [AMINO(2-BROMOPHENYL)METHYLPHOSPHONIC ACID] was tested, and the IC50 [1] was 4100 µM and the inhibition [2] was 42.5%.
In the case of O=P(O)(O)C(O)c1cccc(Cl)c1Cl (centres undefined) [(2,3-DICHLOROPHENYL)(HYDROXY)METHYLPHOSPHONIC ACID], the IC50 [1] is reported as 1160 µM and the inhibition [2] is reported as 47.2%.
NC(c1cccc(Cl)c1Cl)P(=O)(O)O (centres undefined) [AMINO(2,3-DICHLOROPHENYL)METHYLPHOSPHONIC ACID] gave an IC50 [1] of 1050 µM and an inhibition [2] of 47.7%.
With NC(c1cccc(F)c1)P(=O)(O)O (centres undefined) the inhibition [2] was 7.9%.
O=P(O)(O)C(O)c1ccc(Cl)cc1Cl (centres undefined) [(2,4-DICHLOROPHENYL)(HYDROXY)METHYLPHOSPHONIC ACID] was tested, and the IC50 [1] was 4830 µM and the inhibition [2] was 31.9%.
With O=P(O)(O)C(Nc1ccc(Cl)cc1)P(=O)(O)O [(4-CHLOROPHENYLAMINO)METHYLENEDIPHOSPHONIC ACID] the IC50 [1] was 21 µM and the inhibition [2] was 79.1%.
Work on O=P(O)(O)C(O)c1cccc(Cl)c1 (centres undefined) yielded an inhibition [2] of 12.3%.
With O=P(O)(O)C(Nc1ccc(Cl)cc1Cl)P(=O)(O)O [2,4-DICHLOROPHENYLAMINOMETHYLENEBISPHOSPHONIC ACID] the IC50 [1] was 21.2 µM and the inhibition [2] was 79.7%.
With NC(c1ccccc1Cl)P(=O)(O)O (centres undefined) [AMINO(2-CHLOROPHENYL)METHYLPHOSPHONIC ACID] the IC50 [1] was 5810 µM and the inhibition [2] was 36.3%.
O=P(O)(O)C(Nc1cc(Cl)cc(Cl)c1)P(=O)(O)O [(3,5-DICHLOROPHENYLAMINO)METHYLENEDIPHOSPHONIC ACID] showed an IC50 [1] of 7.6 µM, a Ki [3] of 7.2 µM and an inhibition [2] of 86.3%. The Ki [4] was 6.4 µM.
With O=P(O)(O)C(Nc1c(Cl)cccc1Cl)P(=O)(O)O [2,6-DICHLOROPHENYLAMINOMETHYLENEBISPHOSPHONIC ACID] the IC50 [1] was 15 µM and the inhibition [2] was 81.1%.
O=P(O)(O)C(O)c1ccccc1Cl (centres undefined) [(2-CHLOROPHENYL)(HYDROXY)METHYLPHOSPHONIC ACID] was tested, and the IC50 [1] was 6610 µM and the inhibition [2] was 27%.
In the case of COc1cccc(C(N)P(=O)(O)O)c1OC (centres undefined), the inhibition [2] is reported as -1.2%.
In the case of NC(c1ccccc1)P(=O)(O)O (centres undefined), the inhibition [2] is reported as 13.6%.
For NC(c1ccccc1F)P(=O)(O)O (centres undefined) [AMINO(2-FLUOROPHENYL)METHYLPHOSPHONIC ACID], the IC50 [1] was 10100 µM and the inhibition [2] was 26.7%.
Work on O=P(O)(O)C(Nc1cc(Cl)ccc1Cl)P(=O)(O)O [2,5-DICHLOROPHENYLAMINOMETHYLENEBISPHOSPHONIC ACID] yielded an IC50 [1] of 39.2 µM and an inhibition [2] of 79.1%.
Cc1cc(C)cc(NC(P(=O)(O)O)P(=O)(O)O)c1 [3,5-DIMETHYLPHENYLAMINOMETHYLENEBISPHOSPHONIC ACID] showed an IC50 [1] of 56 µM, a Ki [3] of 53 µM and an inhibition [2] of 67.5%. The Ki [4] was 55 µM.
For O=P(O)(O)C(O)c1ccc(Cl)cc1 (centres undefined), the inhibition [2] was 8.3%.
NC(c1cccc(Cl)c1)P(=O)(O)O (centres undefined) showed an inhibition [2] of 8.1%.
NC(c1ccc(Cl)cc1Cl)P(=O)(O)O (centres undefined) [AMINO(2,4-DICHLOROPHENYL)METHYLPHOSPHONIC ACID] was tested, and the IC50 [1] was 2610 µM and the inhibition [2] was 40.7%.
O=P(O)(O)C(Nc1cccc(Cl)c1Cl)P(=O)(O)O [2,3-DICHLOROPHENYLAMINOMETHYLENEBISPHOSPHONIC ACID] gave an IC50 [1] of 12.8 µM and an inhibition [2] of 84.9%.
Compound O=P(O)(O)C(Nc1ccc(Cl)c(Cl)c1)P(=O)(O)O [3,4-DICHLOROPHENYLAMINOMETHYLENEBISPHOSPHONIC ACID] has an IC50 [1] of 31.9 µM and an inhibition [2] of 73.8%.
Compound O=P(O)(O)C(O)c1c(Cl)cccc1Cl (centres undefined) has an inhibition [2] of 10.7%.
Compound O=P(O)(O)C(O)c1ccc(Cl)c(Cl)c1 (centres undefined) has an inhibition [2] of 14.6%.
